Assay results taken from ChEMBL document CHEMBL3576855, “Spongosine production by a Vibrio harveyi strain associated with the sponge Tectitethya crypta” (J Nat Prod, 2015).
Activity calls are given as the source filed them. No cut-off for these calls is given here.

Tests used:
RAW264.7 [1] = test: Antiinflammatory activity in mouse RAW264.7 cells assessed as inhibition of LPS-stimulated nitric oxide production at 3 ug/ml after 24 hrs by Colorimetry based Griess assay; format: functional; conditions: RAW264.7, 24 h
How it was run: (§1)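 RAW 264.7 murine macrophages were pretreated with the nucleosides for 1 h at 0.1, 0.3, 1.0, 3.0, 10 and 30 μg/mL, with n = 6 wells per concentration. LPS (3 μg/mL) was then added and cells incubated 24 h. Nitrite was measured with Griess stain and expressed as percent reduction versus the LPS control. Significance was tested by ANOVA with Dunnett's test.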

RAW264.7 [2] = test: Cytotoxicity against mouse RAW264.7 cells assessed as cell viability after 48 hrs by MTT assay; format: cell-based; conditions: raw264.7, 48 h
RAW264.7 [3] = test: Antiinflammatory activity in mouse RAW264.7 cells assessed as inhibition of LPS-stimulated nitric oxide production up to 30 ug/ml after 24 hrs by Colorimetry based Griess assay; format: functional, cell-based; how it was run: as §1

SMILES	inhibition at 3 µg/mL (RAW264.7 [1]) [%]	Activity (RAW264.7 [2])	inhibition (RAW264.7 [3])
COc1nc(N)c2ncn([C@@H]3O[C@H](CO)[C@@H](O)[C@H]3O)c2n1 [BVT.115959]	60	Non-toxic	–
COc1nc(N)c2ncn([C@H]3C[C@H](O)[C@@H](CO)O3)c2n1	–	Non-toxic	Active
Nc1nc2c([nH]c(=O)n2[C@H]2C[C@H](O)[C@@H](CO)O2)c(=O)[nH]1	–	–	Active
Nc1nc(O)c2ncn([C@H]3C[C@H](O)[C@@H](CO)O3)c2n1	–	–	Active
COc1nc(N)c2nc[nH]c2n1	–	–	Active
COc1nc(N)c2[nH]cnc2n1	–	Non-toxic	–
Nc1nc2c(nc(O)n2[C@H]2C[C@H](O)[C@@H](CO)O2)c(=O)[nH]1	–	Non-toxic	–
Cc1cn([C@@H]2O[C@H](CO)[C@@H](O)[C@@H]2O)c(=O)[nH]c1=O	–	Non-toxic	Active
Nc1nc2c(ncn2[C@H]2C[C@H](O)[C@@H](CO)O2)c(=O)[nH]1 [DEOXYGUANOSINE]	–	Non-toxic	–
